Source: ChEMBL document CHEMBL1142621, “Galloylglucosides from berries of Pimenta dioica” (J Nat Prod, 2000)

Assays:
Format in all cases: functional
[1] = DPPH radical scavenging activity at 80 uM after 30 mins by spectrophotometric assay
Procedure, shortened: (§1)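 Compounds added to ethanolic DPPH radical solution (100 µM final). Mixtures were vortexed, then kept 30 min at 25 °C in a water bath in the dark. Remaining DPPH was read by absorbance at 517 nm. Scavenging = (A without compound − A with compound)/A without compound × 100. Means with SD from three independent experiments; column differences tested at p < 0.05.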

[2] = DPPH radical scavenging activity at 40 uM after 30 mins by spectrophotometric assay; procedure, shortened: as §1
[3] = DPPH radical scavenging activity at 20 uM after 30 mins by spectrophotometric assay; procedure, shortened: as §1
[4] = DPPH radical scavenging activity at 10 uM after 30 mins by spectrophotometric assay; procedure, shortened: as §1
[5] = DPPH radical scavenging activity at 5 uM after 30 mins by spectrophotometric assay; procedure, shortened: as §1
[6] = DPPH radical scavenging activity at 2.5 uM after 30 mins by spectrophotometric assay; procedure, shortened: as §1

SMILES: C=CCc1cc(OC)c(O)c(O[C@@H]2O[C@H](COC(=O)c3cc(O)c(O)c(O)c3)[C@@H](O)[C@H](O)[C@H]2O)c1
- Activity [1]: 95.8%
- Activity [2]: 95.7%
- Activity [3]: 91.2%
- Activity [4]: 53.6%
- Activity [5]: 26.8%
- Activity [6]: 12.2%

SMILES: Cc1cc(C(C)(C)C)c(O)c(C(C)(C)C)c1
- Activity [1]: 68%
- Activity [2]: 47.5%
- Activity [3]: 28.6%
- Activity [4]: 16.7%
- Activity [5]: 11.8%
- Activity [6]: 6.3%

SMILES: C=CCc1ccc(O[C@@H]2O[C@H](COC(=O)c3cc(O)c(O)c(O)c3)[C@@H](O)[C@H](O)[C@H]2O)c(OC)c1
- Activity [1]: 95.7%
- Activity [2]: 95.2%
- Activity [3]: 95.2%
- Activity [4]: 60.9%
- Activity [5]: 31.7%
- Activity [6]: 15%

SMILES: CC1=CC[C@H](C(C)(C)O[C@@H]2O[C@H](COC(=O)c3cc(O)c(O)c(O)c3)[C@@H](O)[C@H](O)[C@H]2O)CC1
- Activity [1]: 95.3%
- Activity [2]: 95.3%
- Activity [3]: 90.1%
- Activity [4]: 46.2%
- Activity [5]: 24.5%
- Activity [6]: 12.9%

SMILES: O=C(O)c1cc(O)c(O)c(O)c1
- Activity [1]: 95.7%
- Activity [2]: 94.8%
- Activity [3]: 86.8%
- Activity [4]: 61.6%
- Activity [5]: 34.9%
- Activity [6]: 19%

SMILES: CC1=CC[C@@H](C(C)(C)O[C@@H]2O[C@H](COC(=O)c3cc(O)c(O)c(O)c3)[C@@H](O)[C@H](O)[C@H]2O)CC1
- Activity [1]: 95.4%
- Activity [2]: 95.4%
- Activity [3]: 88.9%
- Activity [4]: 48.4%
- Activity [5]: 26.2%
- Activity [6]: 14.8%

SMILES: Cc1c(C)c2c(c(C)c1O)CC[C@@](C)(CCC[C@H](C)CCC[C@H](C)CCCC(C)C)O2
- Activity [1]: 95.8%
- Activity [2]: 95.7%
- Activity [3]: 48.8%
- Activity [4]: 23.4%
- Activity [5]: 14%
- Activity [6]: 8.3%

SMILES: COc1cc(CC(CO)O[C@@H]2O[C@H](COC(=O)c3cc(O)c(O)c(O)c3)[C@@H](O)[C@H](O)[C@H]2O)ccc1O (mixture of isomers)
- Activity [1]: 95.6%
- Activity [2]: 95.3%
- Activity [3]: 92.4%
- Activity [4]: 56.9%
- Activity [5]: 33.1%
- Activity [6]: 17.7%
